Measured values as given in paper PMC4629265 (Acta Pharmaceutica Sinica. B, 2015).

Columns and labels:
Assay type in all cases: cell-based
Vero cells = experiment: Cytotoxicity on Vero cells, CPE method; details: 3 d
How it was run: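 Vero cells were seeded at 3×10⁴ cells/well and incubated overnight. Test compounds were then added at different concentrations in triplicate and incubated 3 d, with cytotoxicity scored by CPE. TC50, the concentration inhibiting 50% of cell growth versus untreated controls, was calculated by Reed and Muench.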

HCV = experiment: Anti-HCV assay in infected Huh7.5 cells, HCV RNA by RT-PCR; details: Hepatitis C virus, Huh7.5, 96 h, read-out: IC50 (anti-HCV activity)
How it was run: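 Huh7.5 cells (DMEM, 10% inactivated FBS) were seeded at 3×10⁴ cells/cm². After 6 h they were infected with chimeric J6/JFH/JC1 HCV stock (45 u/cell) and given test compound at the same time, with an NS3/4A protease inhibitor as positive control. At 96 h, intracellular total RNA was extracted and HCV RNA quantified by one-step RT-PCR. IC50 was calculated by Reed & Muench.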

[1] = Cytotoxicity in Huh7.5 cells, MTT assay; details: human
How it was run: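 Huh7.5 cells were plated at 1×10⁴ cells/well. After 6 h the medium was replaced with fresh medium containing test compound at various concentrations. Viability was read by MTT at 96 h, and CC50 was calculated by the Reed & Muench method.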

EV71 (strain SZ-98) = experiment: Anti-EV71 assay in Vero cells, CPE method; details: EV71 strain SZ-98, Vero cells
How it was run: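 Vero cells (MEM, 10% FBS) at 3×10⁴ cells/well were infected with 100TCID50 EV71 strain SZ-98. Test compounds were added immediately at various concentrations and incubated another 48 h. Cytopathic effect was scored, with pirodavir as positive control. IC50 was determined by the Reed and Muench method.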

IC50 (HCV)	Compound	TC50 (Vero cells)	CC50 at 96 h [1]	anti-EV71 activity (in words) (EV71 (strain SZ-98))
–	CCC(=O)Nc1cc(C(=O)Nc2ccc(C(C)C)cc2)ccc1OC [Compound 22, N-(4-Iso-propylphenyl)-4-methoxy-3-propionamidobenzamide]	>65.35 µM	–	–
0.57 µM	CCC(=O)Nc1cc(C(=O)Nc2ccc(C(C)(C)C)cc2)ccc1OC [Compound 23, N-(4-tert-Butylphenyl)-4-methoxy-3-propionamidobenzamide]	36.24 ± 0.00 µM	30.7 ± 1.25 µM	–
–	CCCCc1ccc(NC(=O)c2ccc(OC)c(NC(=O)CC)c2)cc1 [Compound 24, N-(4-Butylphenyl)-4-methoxy-3-propionamidobenzamide]	36.24 ± 0.00 µM	–	–
2.36 ± 0.12 µM	CCC(=O)Nc1cc(C(=O)Nc2ccc(C3CCCCC3)cc2)ccc1OC [Compound 25, N-(4-Cyclohexylphenyl)-4-methoxy-3-propionamidobenzamide]	–	122 ± 2.6 µM	–
–	CCC(=O)Nc1cc(C(=O)Nc2ccc(C#N)cc2)ccc1OC [Compound 26, N-(4-Cyanophenyl)-4-methoxy-3-propionamidobenzamide]	297.67 µM	–	–
–	CCC(=O)Nc1cc(C(=O)Nc2ccc(N3CCN(C)CC3)cc2)ccc1OC [Compound 27, N-(4-(4-Methylpiperazin-1-yl)phenyl)-4-methoxy-3-propionamidobenzamide]	291.60 ± 0.00 µM	–	did not display antiviral activity
–	CNc1cc(C(=O)Nc2cccc(Cl)c2)ccc1OC [Compound 28, N-(3-Chlorophenyl)-4-methoxy-3-(methylamino)benzamide]	110.50 ± 0.00 µM	–	–
–	CCc1ccc(NC(=O)c2ccc(OC)c(NC)c2)cc1 [Compound 29, N-(4-Ethylphenyl)-4-methoxy-3-(methylamino)benzamide]	>26.09 µM	–	–
–	CNc1cc(C(=O)Nc2ccc(C(C)C)cc2)ccc1OC [Compound 30, N-(4-iso-propylphenyl)-4-methoxy-3-(methylamino)benzamide]	>8.29 µM	–	–
32 ± 2.14 µM	CNc1cc(C(=O)Nc2ccc(C(C)(C)C)cc2)ccc1OC [Compound 31, N-(4-tert-Butylphenyl)-4-methoxy-3-(methylamino)benzamide]	34.23 ± 0.00 µM	56.6 ± 4.2 µM	–
–	CCCCc1ccc(NC(=O)c2ccc(OC)c(NC)c2)cc1 [Compound 32, N-(4-Butylphenyl)-4-methoxy-3-(methylamino)benzamide]	41.12 ± 0.00 µM	–	–
34.6 ± 3.1 µM	CNc1cc(C(=O)Nc2ccc(C3CCCCC3)cc2)ccc1OC [Compound 33, N-(4-Cyclohexylphenyl)-4-methoxy-3-(methylamino)benzamide]	–	40 ± 7.25 µM	–
–	CNc1cc(C(=O)Nc2ccc(C#N)cc2)ccc1OC [Compound 34, N-(4-Cyanophenyl)-4-methoxy-3-(methylamino)benzamide]	>79.07 µM	–	–
–	CCC(=O)Nc1cc(C(=O)Nc2ccc(Cl)cc2)ccc1O [Compound 35, N-(4-Chlorophenyl)-4-hydroxy-3-propionamidobenzamide]	100.79 ± 0.00 µM	–	–
–	CCC(=O)Nc1cc(C(=O)Nc2ccc(C(C)(C)C)cc2)ccc1O [Compound 36, N-(4-tert-Butylphenyl)-4-hydroxy-3-propionamidobenzamide]	86.08 ± 0.00 µM	–	–
7.12 ± 2.48 µM	CCC(=O)Nc1cccc(C(=O)Nc2ccc(Cl)cc2)c1 [Compound 41, N-(4-Chlorophenyl)-3-propionamidobenzamide]	106.12 ± 0.00 µM	> 200 µM	–
19.5 ± 7.18 µM	CNc1cccc(C(=O)Nc2ccc(Cl)cc2)c1 [Compound 42, N-(4-Chlorophenyl)-3-(methylamino)benzamide]	>28.5 µM	164 ± 9.84 µM	–
–	CCC(=O)Nc1cc(C(=O)CNc2ccc(C)cc2)ccc1OC [Compound 49, N-(2-Methoxy-5-(2-(p-tolylamino)acetyl)phenyl)propionamide]	98.31 µM	–	inactive
–	CCC(=O)Nc1cc(C(=O)CNc2ccc(C(C)(C)C)cc2)ccc1OC [Compound 50, N-(5-(2-((4-(tert-Butyl)phenyl)amino)acetyl)-2-methoxyphenyl)propionamide]	>20.14 µM	–	inactive
–	CNc1cc(C(=O)CNc2ccccc2)ccc1OC [Compound 54, 1-(4-Methoxy-3-(methylamino)phenyl)-2-(phenylamino)ethanone]	167.11 ± 34.70 µM	–	inactive
–	CNc1cc(C(=O)CNc2ccc(Cl)cc2)ccc1OC [Compound 55, 2-((4-Chlorophenyl)amino)-1-(4-methoxy-3-(methylamino)phenyl)ethanone]	73.10 ± 0.00 µM	–	inactive
–	CCOC(=O)c1ccc(OCCC2CCN(c3ccc(C)nn3)CC2)cc1 [Pirodavir, pirodavir, reference compound]	49.78 ± 3.96 µM	–	–
0.01 µM	CCC[C@H](NC(=O)[C@@H]1[C@H]2CCC[C@H]2CN1C(=O)[C@@H](NC(=O)[C@@H](NC(=O)c1cnccn1)C1CCCCC1)C(C)(C)C)C(=O)C(=O)NC1CC1 [VX-950, telaprevir, reference compound]	–	21.3 ± 4.7 µM	–
–	N-(2,3-Dihydrobenzo[b][1,4]dioxin-6-yl)-4-methyl-3-(methylamino)benzamide [Compound 44]	322.65 ± 0.00 µM	–	poor
–	N-(2,3-Dihydrobenzo[b][1,4]dioxin-6-yl)-4-methyl-3-propionamidobenzamide [Compound 43]	196.10 ± 0.00 µM	–	poor
